Rows were chosen to be rich in hits. Some 2.6% of all compounds tested hit in one or more screens of this group.
Apaf-1 inh: inhibitors of human Apaf-1 apoptosome, primary screen, biochemical, DEVD-Rh110 fluorescence, uHTS; inhibition, % at 20 µM; Apoptotic protease-activating factor 1 (Homo sapiens), O14727; reconstituted apoptosome caspase-3 activity; 330,000 compounds, 0.71% hits; AID 489030, 2010; active = inhibition of at least 40% at 20 µM
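Material: cell-free apoptosome with Apaf-1, procaspase-3 and caspase-9; Buffer or medium: Hepes pH 7.5 with detergent and BSA; Reagent: cytochrome c trigger plus (Z-DEVD)2-Rh110 caspase-3 substrate; Times: compound with Apaf-1, dATP, procaspase-3 30 min, then 50 min reaction, room temperature; Technique: Rh110 fluorescence intensity.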
TDP2 inh: human TDP2 enzyme inhibitors, primary screen, biochemical, epi absorbance, recombinant enzyme | AID 720702, 2013 | T5PNP hydrolysis, p-nitrophenol absorbance 415 nm | inhibition, % at 12.8 µM | Tyrosyl-DNA phosphodiesterase 2 (Homo sapiens), O95551 | 370,000 compounds, 0.34% hits;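 active = inhibition above the mean of all tested compounds plus 3 SD, set per campaign, cut at about 25% in these data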
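Assay system: Recombinant human TDP2 | Quantity: 120 nM TDP2 per well | Incubation: 2 h at 37 °C | Signal: Epi absorbance | Evaluation: Percent inhibition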
PRMT1 FP inh: PRMT1 methyltransferase inhibitors, primary screen, biochemical, fluorescence polarization | inhibition, % at 2.79 µM | AID 652257, 2013 | recombinant PRMT1, activity-based probe fluorescence polarization | 370,000 compounds, 1.3% hits | Protein arginine N-methyltransferase 1 (Homo sapiens), Q99873;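 active = inhibition above about 21% made by adding two undisclosed values, limit read from the data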
GSTO1 inh: inhibitors of recombinant GSTO1, primary screen, counter-screen for RBBP9 inhibitor project, biochemical, fluorescence polarization. Glutathione S-transferase omega-1 (Homo sapiens), P78417. activity-based probe fluorescence polarization. inhibition, % at 5.96 µM. 300,000 compounds, 1.1% hits. AID 1974, 2009;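 active = inhibition above the campaign mean inhibition plus 3 SD, cut at about 35% in these data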
PAD4 inh: human PAD4 inhibitors, primary screen, biochemical, fluorescence polarization, 1536-well format | recombinant PAD4, RCA probe fluorescence polarization | 330,000 compounds, 0.41% hits | Protein-arginine deiminase type-4 (Homo sapiens), Q9UM07 | AID 485272, 2010 | inhibition, % at 6.36 µM;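 active = percent inhibition above a cutoff equal to the mean of all tested compounds plus 3 SD, cut at about 15% in these data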
Apaf-1 inh conf: Apaf-1 inhibitors, single-dose retest, confirmation, biochemical, fluorescence, DEVD-Rh110, 20 µM; shares compounds with Apaf-1 inh; reconstituted apoptosome, caspase-3 DEVD-Rh110 fluorescence; inhibition, % at 20 µM; 1,800 compounds, 25% hits; AID 504614, 2011;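 active = mean inhibition of at least 40% at 20 µM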
Rh110 interf inh: Rh110 fluorescence interference by putative Apaf-1 inhibitors, confirmation, artefact control for Apaf-1 inhibitor project, biochemical, 20 µM. shares compounds with Apaf-1 inh. quenched caspase reaction. activation (fluorescence interference), % at 20 µM. 1,800 tested, under 10 active;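 active = signal rise of 40% or more at 20 µM, treated as a fluorescence artifact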
Apaf1 inh interf: fluorescence interference of Apaf-1 inhibitor hits, dose response, artefact control for Apaf-1 inhibitor project. shares compounds with Apaf-1 inh. fluorescence interference counterscreen, Apaf-1 assay format. IC50, µM. 460 tested, under 10 active. AID 588538, 2011; call rule not given here
Numbers stand for hits; n = inactive; x = no result given.

SMILES	Apaf-1 inh	TDP2 inh	PRMT1 FP inh	GSTO1 inh	PAD4 inh	Apaf-1 inh conf	Rh110 interf inh	others
COC(=O)C1=C(C)N(Cc2ccccc2)C(=NCCc2c[nH]c3ccccc23)N[C@H]1c1cccc(F)c1	60	n	n	x	n	n	n
CCCn1c(=O)c2ccccc2n2c(SCC(N)=O)nnc12	n	n	n	n	n	x	x
Cc1cc(C)c(S(=O)(=O)/N=C2\C=C(NS(=O)(=O)c3ccccc3)C(=O)c3ccccc32)c(C)c1	64	n	n	60	n	48	n	Apaf1 inh interf=n
c1ccc2c(C[C@@H]3CNCCN3CCCCC3CCCCC3)cccc2c1	71	n	n	x	n	n	n
N#Cc1c(N2CCCCC2)nc(N)c2c(N)nc3c(c12)CC(c1ccccc1)O3 (stereo unspecified)	42	n	n	n	n	n	n
CCN(CC)CCOc1ccc(/C(=C(/Cl)c2ccccc2)c2ccccc2)cc1	65	n	n	n	n	n	n
Cc1ccc(S(=O)(=O)N2CCC(C(=O)OCC(=O)N(C)CC(=O)Nc3ccc(F)cc3)CC2)cc1C	52	n	n	n	n	n	n
CCc1ccc2cccc3c2c1N=CN3C	86.6	n	n	n	n	n	n
CCOC(=O)CNC(=O)CSc1nc(-c2ccc(C)cc2)ns1	n	n	n	n	n	x	x
Cc1ccc(N2CCN(S(=O)(=O)c3c(C)nc4sccn4c3=O)CC2C)cc1 (stereo unspecified)	x	n	n	x	x	x	x
NC1=NC[C@H](CC2CCCCC2)N1CCc1cc(C(F)(F)F)cc(C(F)(F)F)c1	74	n	n	n	n	50	n	Apaf1 inh interf=n
CC(=O)Oc1cc2c(c3ccccc13)CCC2=O	x	n	n	x	x	x	x
COc1ccc2c(c1)c(/C=N/Nc1nc3ccccc3[nH]1)c(C)n2C	43	n	n	n	n	n	n
COc1cccc2sc(N(CCN(C)C)C(=O)c3ccc4c(c3)CCCC4)nc12	50	n	n	n	n	n	n
O=C(COc1ccc2c3c(c(=O)oc2c1)CCC3)N1CCN(c2ccc(F)cc2)CC1	42	n	n	n	n	n	n
CCC(=O)N[C@H]1C[C@@H]2O[C@@H](CO)CC[C@@H]2O[C@@H]1CCc1ccc(-c2cccc(OC)c2)cc1	x	n	n	x	x	x	x
O=C(Nc1nc2ccccc2[nH]1)c1cccs1	n	n	n	n	n	x	x
CN1CC=C(c2ccccc2)N(c2ccccc2)C1=O	x	n	n	x	x	x	x
O=C1SC(SCc2ccccc2)=N/C1=C\c1ccc(C(=O)O)cc1	n	n	n	n	n	x	x
CCN(Cc1ccccc1)S(=O)(=O)c1ccc(C(=O)N(CCCN(C)C)c2nc3cc(C)cc(C)c3s2)cc1	42	n	n	n	n	n	n
c1ccc2c(c1)CCN(C1=Nc3cccc4cccc1c34)C2	43	n	n	x	x	n	n
CN(Cc1ccc(Cl)c(Cl)c1)C(=O)c1cccc(S(=O)(=O)N2CCN(Cc3ccccc3)CC2)c1	72	n	n	x	n	49	n	Apaf1 inh interf=n
CCCC(=O)OC12CCCN(C1)/C(=C/c1ccc(OC)cc1)C2 (stereo unspecified)	x	n	n	x	x	x	x
CCC(=O)N(CCc1ccccc1C)Cc1cc2cc3c(cc2[nH]c1=O)OCO3	41	n	n	n	n	n	n
CC(C)C(C(=O)O)N1C(=O)/C(=C/C=C/c2ccco2)SC1=S (stereo unspecified)	46	x	x	n	n	48	n	Apaf1 inh interf=n
SMILES	Apaf-1 inh	TDP2 inh	PRMT1 FP inh	GSTO1 inh	PAD4 inh	Apaf-1 inh conf	Rh110 interf inh	others
CC1=C(C(=O)N(C(C)C)C(C)C)CC(CC(=O)NCCN2CCOCC2)C(=O)N1Cc1ccc(C(C)(C)C)cc1 (stereo unspecified)	x	n	n	x	x	x	x
CN(C)CCNC(=O)c1ccc(COc2ccc(Cl)cc2Cl)cc1	46	n	n	n	n	n	n
CN(Cc1cccc(F)c1)C(=O)c1cccc(S(=O)(=O)N2CCN(Cc3ccccc3)CC2)c1	n	n	n	n	n	x	x
O=C1C[C@@H](c2ccccc2)N=C2N(Cc3ccc4c(c3)OCO4)C/C(=C/c3ccccc3)N12	x	n	n	x	x	x	x
C[C@@H]1COc2cc(Br)ccc2S(=O)(=O)N1Cc1cn(Cc2ccc(C(F)(F)F)cc2)nn1	x	n	n	x	x	x	x
FC(F)(F)c1cc(CCN2CCNC[C@@H]2c2ccccc2)cc(C(F)(F)F)c1	61	n	n	x	n	n	n
CCCCCCCCNS(=O)(=O)CC1NCc2ccccc21 (stereo unspecified)	x	n	n	x	x	x	x
O=C(NCc1ccncc1)[C@@H]1CCCN1C(=O)[C@H]1CCCN1C(=O)c1cccc(Cl)c1	x	n	n	x	x	x	x
Oc1cc(Nc2cccnc2)cc2cccnc12	n	n	n	x	n	x	x
CC(C)OP(=O)(OC(C)C)C(Nc1ccccn1)c1ccc(F)cc1 (stereo unspecified)	54.9	n	n	n	n	n	n
CCOc1ccc(N(CC(=O)Nc2c(C)n(C)n(-c3ccccc3)c2=O)S(=O)(=O)c2ccc(C(C)(C)C)cc2)cc1	x	n	n	x	x	x	x
COCc1cc(C)nc(SCC(=O)Nc2ccc(N3CCOCC3)cc2)c1C#N	n	n	n	n	n	x	x
COc1ccc(C(C(=O)c2ccccc2)c2ccccc2)cc1 (stereo unspecified)	x	n	n	x	x	x	x
O=C(CCc1ccccc1)N[C@H]1/C(=N/O)CCC[C@]12C(=O)N(Cc1ccccc1)c1ccccc12	x	n	n	x	x	x	x
Cc1cccc(NC(=O)CC2Nc3cccc4cccc(c34)NC2=O)c1 (stereo unspecified)	71	n	n	n	n	n	n

Bioassay records (PubChem)
